Test results published in ChEMBL document CHEMBL4699650, “SAR Investigation and Discovery of Water-Soluble 1-Methyl-1,4-dihydroindeno[1,2-c]pyrazoles as Potent Tubulin Polymerization Inhibitors” (J Med Chem, 2020).
Active and inactive are the calls of the source. The calls are words filed in the database; no cut-off is given here.

Columns and labels:
HepG2 [1] = assay: Antiproliferation activity against human HepG2 cells assessed as cell growth inhibition measured after 72 hrs by MTT assay; assay type: functional
Outline: (§1)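 Cells grown in RPMI-1640 with 10% FBS at 37 °C, 5% CO2, seeded at 4−7 × 10³ cells/well and left to adhere overnight. Exposed to a range of concentrations for 72 h, then MTT (2.5 mg/mL stock) added for 4 h. Formazan dissolved in DMSO and absorbance read at 570 nm. GI50 taken as the concentration giving 50% growth inhibition, reported as mean ± SD of at least three independent experiments.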

HCT-116 = assay: Antiproliferation activity against human HCT116 cells assessed as cell growth inhibition measured after 72 hrs by MTT assay; assay type: functional; outline: as §1
[2] = Inhibition of porcine brain tubulin polymerization measured every 60 sec for 60 mins in presence of GTP by fluorescence assay; design: species or system Sus scrofa
Outline: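 Fluorescence kit assay using 2 mg/mL porcine brain tubulin with 2 mM MgCl₂, 0.5 mM EGTA, 1 mM GTP and 15% glycerol. Compound at various concentrations preincubated 1 min at 37 °C before adding the tubulin mix. Read at ex 355/em 460 nm every 60 s for 60 min. IC50 is the concentration giving 50% inhibition at 60 min; mean ± SD of ≥3 independent experiments.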

A549 = assay: Antiproliferation activity against human A549 cells assessed as cell growth inhibition measured after 72 hrs by MTT assay; assay type: functional; outline: as §1
[3] = Antiproliferation activity against human A549/Taxol cells assessed as cell growth inhibition measured after 72 hrs by MTT assay; assay type: functional; outline: as §1
[4] = Cytotoxicity against human L02 cells assessed as assessed as cell growth inhibition measured after 72 hrs by MTT assay; assay type: cell-based
Outline: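 LO2 normal liver cells cultured in RPMI-1640/10% FBS at 37 °C, 5% CO2 and seeded at 4−7 × 10³ cells/well. Graded concentrations applied for 72 h, then MTT readout at 570 nm. GI50 is the concentration giving 50% growth inhibition, mean ± SD of at least three independent experiments.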

[5] = Resistance index, ratio of GI50 for antiproliferation activity against human A549/Taxol cells to GI50 for antiproliferation activity against human A549 cells assessed as cell growth inhibition measured after 72 hrs by MTT assay
[6] = Selectivity index, ratio of GI50 for cytotoxicity against human L02 cells to GI50 for antiproliferation activity against human HepG2 cells assessed as cell growth inhibition measured after 72 hrs by MTT assay; assay type: toxicity, cell-based; settings: L02 cells and HepG2 cells, read-out: RatioGI50
Outline: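 MTT assay: cells seeded 4–7 × 10³/well, adhered overnight, exposed to a concentration series for 72 h. MTT (2.5 mg/mL stock) added for 4 h, crystals dissolved in DMSO, absorbance read at 570 nm. GI50 is mean ± SD of ≥3 independent experiments. Selectivity = GI50 on normal LO2 / GI50 on HepG2. Resistance fold = GI50 on resistant cells / GI50 on sensitive cells.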

HepG2 [7] = assay: Inhibition of cell migration in human HepG2 cells at 10 nM measured after 24 hrs by inverted light microscopy method based wound healing assay relative to control; assay type: functional
Outline: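 Confluent HepG2 monolayer (seeded 3 × 10⁵ cells/well) scratched with a pipette tip and washed with PBS. Incubated in serum-free DMEM with compound at 2.5, 5 or 10 nM for 24 h; CA-4 run in parallel, DMSO as vehicle. Wound imaged at 0 and 24 h by inverted microscope and compared with control.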

[8] = target: Tubulin beta (Homo sapiens) (UniProt P68371+Q9H4B7+Q13509+P04350+Q3ZCM7+P07437+Q13885+Q9BVA1+Q9BUF5+A6NNZ2); assay: Inhibition of N,N'-Ethylenebis(iodoacetamide) binding to beta-tubulin in human HepG2 cells assessed as reduction in EBI/beta-tubulin adduct formation at 5 uM preincubated for 2 hrs followed by EBI addition and measured after 1.5 hrs by Western blot analysis; assay type: cell-based; settings: time 3.5 hrs
Outline: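 HepG2 seeded 5 × 10⁵ cells/well, adhered overnight. Lysate protein (20 μg) run on 10% polyacrylamide gel on ice and transferred to PVDF. Probed with anti-β-tubulin 16 h at 4 °C, then HRP secondary. Chemiluminescence detection.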

HepG2 [9] = assay: Induction of apoptosis in human HepG2 cells assessed as PARP cleavage at 20 nM incubated for 24 hrs by western blot analysis; assay type: functional, cell-based
Outline: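 Lysates (20 μg protein) run on 10% polyacrylamide gel, transferred to PVDF, blocked in 5% nonfat milk, probed overnight at 4 °C for cleaved PARP. HRP secondary, ECL detection, densitometry; one-way ANOVA with Dunnett's test vs control.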

| SMILES | GI50 (HepG2 [1]) [nM] | GI50 (HCT-116) [nM] | IC50 [2] [nM] | GI50 (A549) [nM] | GI50 [3] [nM] | GI50 at 72 h [4] [nM] | RatioGI50 [5] | selectivity ratio at 72 h [6] | inhibition at 0.01 µM (HepG2 [7]) [%] | inhibition [8] | Activity (HepG2 [9]) |
| --- | --- | --- | --- | --- | --- | --- | --- | --- | --- | --- | --- |
| CCOc1cccc(Nc2nn(C)c3c2Cc2cc(OCC)c(OCCCO)cc2-3)n1 | 15.5 | 27.1 | 5000 | 72 | – | – | – | – | – | – | – |
| CCOc1cc2c(cc1OCC(=O)NC)-c1c(c(Nc3cccc(C#N)c3)nn1C)C2 | 97.3 | 819 | > 20000 | 2040 | – | – | – | – | – | – | – |
| CCOc1ccc(Nc2nn(C)c3c2Cc2cc(OCC)c(OCC(N)=O)cc2-3)cc1 | 1910 | 4310 | > 20000 | 15000 | – | – | – | – | – | – | – |
| CC(=O)O[C@H]1C(=O)[C@@]2(C)[C@H]([C@H](OC(=O)c3ccccc3)[C@]3(O)C[C@H](OC(=O)[C@H](O)[C@@H](NC(=O)c4ccccc4)c4ccccc4)C(C)=C1C3(C)C)[C@]1(OC(C)=O)CO[C@@H]1C[C@@H]2O [PACLITAXEL] | – | – | – | – | 935 | 30.8 | 246 | 12 | – | – | – |
| CCCOc1cc2c(cc1OCC(N)=O)-c1c(c(Nc3cccc(OCC)c3)nn1C)C2 | 55.6 | 230 | 11000 | 426 | – | – | – | – | – | – | – |
| CCOc1cccc(Nc2nn(C)c3c2Cc2cc(OCc4ccc(OC)cc4)c(OCC(N)=O)cc2-3)c1 | 3070 | 16600 | > 20000 | 3080 | – | – | – | – | – | – | – |
| CCOc1cccc(Nc2nn(C)c3c2Cc2cc(OCC)c(OCCCNC(C)=O)cc2-3)c1 | 364 | 197 | > 20000 | 935 | – | – | – | – | – | – | – |
| CCCOc1cc2c(cc1OCC)Cc1c(Nc3cccc(OCC)c3)nn(C)c1-2 | 397 | 129 | 14600 | 512 | – | – | – | – | – | – | – |
| CCOc1cc2c(cc1OCC(N)=O)-c1c(c(Nc3cccc(C(=O)NC)c3)nn1C)C2 | 642 | 2100 | > 20000 | 13100 | – | – | – | – | – | – | – |
| CCOc1cc2c(cc1OCC(N)=O)-c1c(c(Nc3cccc(C#N)c3)nn1C)C2 | 66.9 | 361 | 9900 | 166 | – | – | – | – | – | – | – |
| COc1ccc(/C=C\c2cc(OC)c(OC)c(OC)c2)cc1O [COMBRETASTATIN A4] | 6.1 | 2.4 | 2300 | 4.8 | 20.4 | 333 | 4 | 55 | 47 | – | – |
| CCOc1cc2c(cc1OCCCN)-c1c(c(Nc3cccc(C#N)c3)nn1C)C2 | 3.8 | 6.4 | 5700 | 20.8 | – | – | – | – | – | – | – |
| CC[C@]1(O)C[C@H]2CN(CCc3c([nH]c4ccccc34)[C@@](C(=O)OC)(c3cc4c(cc3OC)N(C=O)[C@H]3[C@@](O)(C(=O)OC)[C@H](OC(C)=O)[C@]5(CC)C=CCN6CC[C@]43[C@@H]65)C2)C1 | – | – | – | – | – | – | – | – | – | inactive | – |
| CCOc1cccc(Nc2nn(C)c3c2Cc2cc(OC)c(OCC(N)=O)cc2-3)c1 | 15 | 26.5 | 13400 | 19.6 | – | – | – | – | – | – | – |
| CCOc1cc2c(cc1OCC(N)=O)-c1c(c(Nc3cccc(C(=O)OC)c3)nn1C)C2 | 4.3 | 9.7 | 4500 | 3 | – | – | – | – | – | – | – |
| CCCCOc1cc2c(cc1OCC(N)=O)-c1c(c(Nc3cccc(OCC)c3)nn1C)C2 | 2760 | 4770 | > 20000 | 19900 | – | – | – | – | – | – | – |
| CCOc1cc2c(cc1OCCCO)-c1c(c(Nc3cccc(C(=O)OC)c3)nn1C)C2 | 7.1 | 12.3 | 5900 | 8.1 | – | – | – | – | – | – | – |
| CCOc1cc2c(cc1OCC(=O)NC)-c1c(c(Nc3cccc(C(=O)OC)c3)nn1C)C2 | 10.2 | 37.1 | 6300 | 78.1 | – | – | – | – | – | – | – |

| SMILES | GI50 (HepG2 [1]) [nM] | GI50 (HCT-116) [nM] | IC50 [2] [nM] | GI50 (A549) [nM] | GI50 [3] [nM] | GI50 at 72 h [4] [nM] | RatioGI50 [5] | selectivity ratio at 72 h [6] | inhibition at 0.01 µM (HepG2 [7]) [%] | inhibition [8] | Activity (HepG2 [9]) |
| --- | --- | --- | --- | --- | --- | --- | --- | --- | --- | --- | --- |
| CCOc1cc2c(cc1OCC(N)=O)-c1c(c(Nc3cccc(C(=O)CC)c3)nn1C)C2 | 9.2 | 27 | 4100 | 21.4 | – | – | – | – | – | – | – |
| CCOC(=O)c1cccc(Nc2nn(C)c3c2Cc2cc(OCC)c(OCC(N)=O)cc2-3)c1 | 3.4 | 4.5 | 3900 | 12 | – | – | – | – | – | – | – |
| CCOC(=O)c1cccc(Nc2nn(C)c3c2Cc2cc(OCC)c(OCCCO)cc2-3)c1 | 3.3 | 7.7 | 3500 | 5.3 | – | – | – | – | – | – | – |
| CCOc1cccc(Nc2nn(C)c3c2Cc2cc(O)c(OCC(N)=O)cc2-3)c1 | 5330 | 4660 | > 20000 | 15200 | – | – | – | – | – | – | – |
| CCOc1cc2c(cc1OCCCO)-c1c(c(Nc3cccc(C(=O)O)c3)nn1C)C2 | > 20000 | 5380 | > 20000 | 18300 | – | – | – | – | – | – | – |
| CCOc1cccc(Nc2nn(C)c3c2Cc2cc(OCC)c(OCC(=O)O)cc2-3)c1 | 1640 | 1270 | > 20000 | 8660 | – | – | – | – | – | – | – |
| CCOc1cc2c(cc1OCCCO)-c1c(c(Nc3cccc(C#N)c3)nn1C)C2 | 42.9 | 151 | 9100 | 176 | – | – | – | – | – | – | – |
| CCCOc1cc2c(cc1OCC(N)=O)Cc1c(Nc3cccc(OCC)c3)nn(C)c1-2 | 1960 | 1140 | > 20000 | 25400 | – | – | – | – | – | – | – |
| CCOc1cc2c(cc1OCC(N)=O)-c1c(c(Nc3cccc(C(=O)OC(C)C)c3)nn1C)C2 | 25.3 | 36.4 | 8000 | 121 | – | – | – | – | – | – | – |
| CCOc1cc2c(cc1OCCCO)-c1c(c(Nc3cccc(C(=O)OC(C)C)c3)nn1C)C2 | 36.7 | 103 | 7700 | 164 | – | – | – | – | – | – | – |
| CCOc1cccc(Nc2nn(C)c3c2Cc2cc(OCC)c(OCC(N)=O)cc2-3)n1 | 17.1 | 19 | 4100 | 62.5 | – | – | – | – | – | – | – |
| CCOc1cccc(Nc2nn(C)c3c2Cc2cc(OCC)c(OCCCO)cc2-3)c1 | 15.7 | 10.4 | 5800 | 94.4 | – | – | – | – | – | – | – |
| CCOc1cc2c(cc1OCCCO)-c1c(c(Nc3cccc(C(=O)CC)c3)nn1C)C2 | 13.6 | 24.5 | 5300 | 38.2 | – | – | – | – | – | – | – |
| CCOc1cc2c(cc1OCCCO)-c1c(c(Nc3cccc(C(=O)NC)c3)nn1C)C2 | 2350 | 1480 | > 20000 | 1340 | – | – | – | – | – | – | – |
| COc1cc2c(c(OC)c1OC)-c1ccc(OC)c(=O)cc1[C@@H](NC(C)=O)CC2 | – | – | – | – | – | – | – | – | – | – | Active |
| CCOc1cc2c(cc1OCCCN)-c1c(c(Nc3cccc(C(=O)CC)c3)nn1C)C2 | 2.1 | 4 | 3100 | 7.6 | – | – | – | – | – | – | – |
| CCNc1cccc(Nc2nn(C)c3c2Cc2cc(OCC)c(OCC(N)=O)cc2-3)c1 | 107 | 432 | 10800 | 356 | – | – | – | – | – | – | – |
